# In ChEMBL document CHEMBL2407018, “Luteolin suppresses the differentiation of THP-1 cells through the Inhibition of NOX2 mRNA expression and the membrane translocation of p47phox” (J Nat Prod, 2013):
# The source made the active and inactive calls. No cut-off for these calls is given here.
# Assays:
# [1] = biological target: T1, NADPH oxidase 2 (Homo sapiens) (UniProt P04839); assay: Inhibition of NOX2 in human THP1 cells assessed as suppression of TPA-induced membrane translocation of p47phox at 20 uM incubated for 1 hr prior to TPA challenge measured after 12 hrs by Western blot analysis; format: cell-based; conditions: THP-1
# T1 sequence (whole entry): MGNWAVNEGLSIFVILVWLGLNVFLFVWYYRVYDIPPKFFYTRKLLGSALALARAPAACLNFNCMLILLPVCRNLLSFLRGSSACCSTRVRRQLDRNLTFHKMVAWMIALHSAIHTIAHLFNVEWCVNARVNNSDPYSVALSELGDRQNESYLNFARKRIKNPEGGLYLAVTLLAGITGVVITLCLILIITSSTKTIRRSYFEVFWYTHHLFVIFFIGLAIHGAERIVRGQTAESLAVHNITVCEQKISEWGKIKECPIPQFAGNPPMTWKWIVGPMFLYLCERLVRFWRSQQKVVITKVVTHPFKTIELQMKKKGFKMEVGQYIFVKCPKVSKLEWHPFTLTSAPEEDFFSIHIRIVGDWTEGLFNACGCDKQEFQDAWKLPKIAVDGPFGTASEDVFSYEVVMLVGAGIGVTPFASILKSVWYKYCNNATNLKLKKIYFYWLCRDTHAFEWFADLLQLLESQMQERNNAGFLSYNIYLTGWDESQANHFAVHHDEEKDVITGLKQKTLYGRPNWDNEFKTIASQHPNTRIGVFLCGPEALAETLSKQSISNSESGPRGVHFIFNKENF
# Procedure, shortened: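 Cells pretreated 1 h, then 100 nM TPA for 12 h. Lysed in digitonin buffer B (pH 7.5); after 12000g for 15 min the pellet was solubilized in buffer B with 1% Triton X-100 to give the membrane fraction. 20 μg protein run on 12% SDS-PAGE, blotted for p47phox.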
# THP-1 [2] = assay: Downregulation of TPA-induced NOX2 mRNA expression in human THP1 cells at 20 uM incubated for 1 hr prior to TPA challenge measured after 24 hrs by RT-PCR analysis; format: functional, cell-based
# Procedure, shortened: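 THP-1 cells in RPMI1640 with 10% FCS, 2 × 10^6 cells per 3.5 cm dish, pretreated 1 h, then 100 nM TPA for 24 h. Total RNA extracted in TRIzol, NOX2 measured by RT-PCR and normalized to 18s rRNA.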
# [3] = biological target: T1, NADPH oxidase 2 (Homo sapiens); assay: Inhibition of NOX2 in human THP1 cells assessed as suppression of TPA-induced intracellular ROS accumulation at 20 uM incubated for 1 hr prior to TPA challenge measured after 24 hrs by flow cytometric analysis; format: cell-based; conditions: THP-1
# Procedure, shortened: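 THP-1 cells pretreated 1 h, then 100 nM TPA for 24 h. Cells scraped, stained 20 min with 10 μM carboxy-H2DCFDA in PBS with […] in a 5% CO2 incubator, and washed three times in ice-cold PBS. DCF fluorescence read by flow cytometry.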
# THP-1 [4] = assay: Inhibition of TPA-induced MEK/ERK phosphorylation in human THP1 cells at 20 uM incubated for 1 hr prior to TPA challenge measured after 15 mins by Western blot analysis; format: cell-based
# Procedure, shortened: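 THP-1 cells pretreated 1 h, then 100 nM TPA for 15 min. Lysed in buffer A (Tris pH 7.4 with phosphatase inhibitors, 1% Triton X-100). 20 μg protein run on 12% SDS-PAGE and PVDF, probed for phospho- and total MEK and ERK (1:1000) with biotin secondary and ABC detection.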
# [5] = biological target: T1, NADPH oxidase 2 (Homo sapiens); assay: Inhibition of NOX2 in human THP1 cells assessed as suppression of TPA-induced cell adhesion at 20 uM incubated for 1 hr prior to TPA challenge measured after 24 hrs by microscopic analysis; format: cell-based; conditions: THP-1
# Procedure, shortened: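 THP-1 cells at 2 × 10^6 per 3.5 cm dish in RPMI1640 with 10% FCS. Exposed to compound for 1 h, then to 100 nM TPA for 24 h. Dishes washed three times with PBS and the remaining adherent cells inspected by microscope.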
# [6] = biological target: T1, NADPH oxidase 2 (Homo sapiens); assay: Inhibition of NOX2 in human THP1 cells assessed as downregulation of TPA-induced CD36 mRNA expression at 0.2 to 2 uM incubated for 1 hr prior to TPA challenge measured after 24 hrs by RT-PCR analysis; format: cell-based; conditions: THP-1
# Procedure, shortened: (§1)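 THP-1 cells, 2 × 10^6 per 3.5 cm dish, pretreated 1 h with 0.2, 2 or 20 μM, then 100 nM TPA for 24 h. Cells scraped and washed in cold PBS, TRIzol RNA extracted. CD11b, CD14 and CD36 transcripts measured by RT-PCR and normalized to 18s rRNA.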
# [7] = biological target: T1, NADPH oxidase 2 (Homo sapiens); assay: Inhibition of NOX2 in human THP1 cells assessed as downregulation of TPA-induced CD14 mRNA expression at 0.2 to 2 uM incubated for 1 hr prior to TPA challenge measured after 24 hrs by RT-PCR analysis; format: cell-based; conditions: THP-1; procedure, shortened: as §1
# [8] = biological target: T1, NADPH oxidase 2 (Homo sapiens); assay: Inhibition of NOX2 in human THP1 cells assessed as downregulation of TPA-induced CD11b mRNA expression at 0.2 to 2 uM incubated for 1 hr prior to TPA challenge measured after 24 hrs by RT-PCR analysis; format: cell-based; conditions: THP-1; procedure, shortened: as §1
# [9] = biological target: T1, NADPH oxidase 2 (Homo sapiens); assay: Inhibition of NOX2 in human THP1 cells assessed as downregulation of TPA-induced CD36 mRNA expression at 20 uM incubated for 1 hr prior to TPA challenge measured after 24 hrs by RT-PCR analysis; format: cell-based; conditions: THP-1
# Procedure, shortened: (§2)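 THP-1 cells grown in RPMI1640 with 10% heat-inactivated FCS and penicillin/streptomycin at 37 °C, 5% CO2. Seeded at 2 × 10^6 cells per 3.5 cm dish. Compound added 1 h before 100 nM TPA for 24 h. Cells scraped, washed in cold PBS, lysed in TRIzol for total RNA. Transcripts measured by RT-PCR and normalized to 18s rRNA.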
# [10] = biological target: T1, NADPH oxidase 2 (Homo sapiens); assay: Inhibition of NOX2 in human THP1 cells assessed as downregulation of TPA-induced CD14 mRNA expression at 20 uM incubated for 1 hr prior to TPA challenge measured after 24 hrs by RT-PCR analysis; format: cell-based; conditions: THP-1; procedure, shortened: as §2
# [11] = biological target: T1, NADPH oxidase 2 (Homo sapiens); assay: Inhibition of NOX2 in human THP1 cells assessed as downregulation of TPA-induced CD11b mRNA expression at 20 uM incubated for 1 hr prior to TPA challenge measured after 24 hrs by RT-PCR analysis; format: cell-based; conditions: THP-1; procedure, shortened: as §2
SMILES,inhibition [1],Activity (THP-1 [2]),inhibition [3],inhibition (THP-1 [4]),inhibition [5],inhibition [6],inhibition [7],inhibition [8],inhibition [9],inhibition [10],inhibition [11]
O=c1cc(-c2ccc(O)c(O)c2)oc2cc(O)cc(O)c12,Active,Active,Active,inactive,Active,inactive,inactive,inactive,Active,Active,Active
O=c1cc(-c2ccccc2)oc2cc(O)cc(O)c12,–,–,–,–,Active,–,–,–,Active,Active,Active
O=c1cc(-c2cc(O)c(O)c(O)c2)oc2cc(O)cc(O)c12,inactive,inactive,–,–,inactive,–,–,–,inactive,inactive,inactive
O=c1cc(-c2ccc(O)cc2)oc2cc(O)cc(O)c12,–,–,–,–,Active,–,–,–,Active,Active,Active
